Laboratory results from ChEMBL document CHEMBL5705892, “MK-2206, an allosteric Akt inhibitor, enhances antitumor efficacy by standard chemotherapeutic agents or molecular targeted drugs in vitro and in vivo” (Mol Cancer Ther, 2010).
Calls of active or inactive are those of the source. The rule behind the calls is not given here.

Key:
[1] = system: NCI-H23; test: Synergistic antiproliferative activity against human NCI-H23 cells assessed as combination index at ED90 measured after 72 hrs in presence of erlotinib by celltiter-glo assay; format: functional
[2] = system: HCC1954; test: Synergistic antiproliferative activity against lapatinib pretreated human HCC1954 cells assessed as combination index at ED50 measured after 72 hrs by celltiter-glo assay; format: functional
[3] = system: A2780; test: Synergistic antiproliferative activity against human A2780 cells assessed as combination index at ED90 measured after 72 hrs in presence of 5-FU by celltiter-glo assay; format: functional
Outline: (§1)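 Cells were seeded at 2–3 × 10³ per well in RPMI 1640 with 10% FBS. At 24 h, MK-2206 and the partner drug were added simultaneously at constant concentration ratios spanning each agent's IC₅₀, for 72 h. Growth was read as cellular ATP by CellTiter-Glo. CI was taken from median-effect plots of each agent alone and in combination (Chou–Talalay), at ED₅₀, ED₇₅ and ED₉₀.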

[4] = Toxicity in human NCI-H460 cells xenografted CD1 nude mouse assessed as body weight loss at 120 mg/kg, po administered 3 times per week for 2 weeks measured on day 14 to 16; format: organism-based; conditions: in vivo, 336 h, time 14-16 day
Outline: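 NCI-H460 cells in 50% Matrigel/PBS injected s.c. into flank of CD1-nude mice; randomized at mean tumour 0.2 cm³ (n = 5). MK-2206 in 30% Captisol, 120 mg/kg p.o. days 0, 2, 4, 7, 9, 11. Carboplatin 50 mg/kg i.v. in saline days 0 and 7 (from day 12 after implant), or gemcitabine 100 mg/kg i.v. in saline days 0 and 7 (from day 8). Body weight monitored.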

[5] = system: A2780; test: Synergistic antiproliferative activity against human A2780 cells assessed as combination index at ED75 measured after 72 hrs in presence of doxorubicin by celltiter-glo assay; format: functional; outline: as §1
[6] = system: MDA-MB-231; test: Synergistic antiproliferative activity against human MDA-MB-231 cells assessed as combination index at ED90 measured after 72 hrs in presence of docetaxel by celltiter-glo assay; format: functional
Outline: (§2)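 Cells grown in RPMI 1640 with 10% heat-inactivated FBS at 37°C, 5% CO₂. Seeded at 2 to 3 × 10³ per well; drugs added 24 h later. […] Viability read as cellular ATP by CellTiter-Glo. CI calculated by Chou–Talalay from median-effect plots at ED50, ED75 and ED90.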

[7] = system: PC-3; test: Antitumor activity against human PC-3 cells xenografted in CD1 nude mouse assessed as reduction in tumor volume at 120 mg/kg, po administered 3 times per week for 2 weeks and measured during compound dosing by caliper method; format: functional, organism-based
Outline: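 Male CD1-nude mice received s.c. PC-3 cells and were treated from day 25 after implant, at 0.2 cm³, n = 5. Docetaxel (0.73% ethanol in saline) was given at 5 mg/kg i.v. on day 0. MK-2206 (30% Captisol) was given at 120 mg/kg po on days 1, 3, 5, 8, 10, 12. Caliper volume twice weekly.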

[8] = system: A2780; test: Synergistic antiproliferative activity against human A2780 cells assessed as combination index at ED90 measured after 72 hrs in presence of doxorubicin by celltiter-glo assay; format: functional; outline: as §1
[9] = system: NCI-H292; test: Antitumor activity against human NCI-H292 cells xenografted in CD-1 mouse assessed as tumor growth suppression at 360 mg/kg, po administered once a week for 2 weeks starting 2 hrs post-erlotinib treatment and measured twice a week during compound dosing by caliper method; format: functional, organism-based
Outline: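 Female CD1-nude mice carried s.c. NCI-H292 cells in Matrigel/PBS and were randomized at 0.2 cm³, n = 5. […] MK-2206 (30% Captisol) was given 2 h later at 120 mg/kg po on days 0, 2, 4, 7, 9, 11, or at 360 mg/kg on days 0 and 7. Control received vehicle. Caliper volume twice weekly.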

[10] = system: HCC1954; test: Antiproliferative activity against human HCC1954 cells assessed as reduction in cell proliferation measured after 72 hrs by celltiter-glo assay; format: functional, cell-based; conditions: HCC1954, 72 h
Outline: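 Cells in RPMI 1640 with 10% heat-inactivated FBS at 37°C and 5% CO₂ were seeded at 2 to 3 × 10³ per well. […] Growth was read as cellular ATP by CellTiter-Glo.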

[11] = system: HCC70; test: Antitumor activity against human HCC70 cells xenografted in CB17/icr SCID mouse assessed as reduction in tumor volume at 120 mg/kg, po administered 3 times per week for 3 weeks and measured twice a week during compound dosing by caliper method; format: functional, organism-based
Outline: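 Female C.B-17/ICR-scid mice were given s.c. HCC70 cells in 50% Matrigel/50% PBS in the left flank. They were randomized at a mean tumor size of 0.2 cm³, n = 5 per group. Lapatinib (distilled water) was given at 100 mg/kg po, 5 d/wk for 3 wk. MK-2206 (30% Captisol) was given at 120 mg/kg po, 3×/wk, 2 h after lapatinib. Calipers twice weekly; volume = […] × 0.5.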

[12] = biological target: RAC-alpha serine/threonine-protein kinase (Homo sapiens) (UniProt P31749); test: Inhibition of AKT in human A-431 cells assessed as reduction in GSK3alpha/beta phosphorylation at S21/S9 residues at 5 umol/L measured after 5 hrs in presence of erlotinib by Western blot analysis; format: cell-based; conditions: dose 5.0 µmol/L
Outline: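 Cells were lysed in Tris-HCl pH 7.5, 150 mM NaCl, 1% Triton X-100 with protease and phosphatase inhibitors. Lysates were run on SDS-PAGE, transferred to nitrocellulose and probed with phospho-specific antibodies.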

[13] = system: BT-474; test: Synergistic antiproliferative activity against human BT-474 cells assessed as combination index at ED75 measured after 72 hrs in presence of docetaxel by celltiter-glo assay; format: functional; outline: as §2
[14] = system: MDA-MB-468; test: Synergistic antiproliferative activity against lapatinib pretreated human MDA-MB-468 cells assessed as combination index at ED75 measured after 72 hrs by celltiter-glo assay; format: functional
[15] = system: SK-OV-3; test: Synergistic antiproliferative activity against lapatinib pretreated human SK-OV-3 cells assessed as combination index at ED75 measured after 72 hrs by celltiter-glo assay; format: functional
[16] = system: SK-OV-3; test: Synergistic antiproliferative activity against human SK-OV-3 cells assessed as combination index at ED50 measured after 96 hrs in presence of lapatinib by celltiter-glo assay; format: functional
[17] = system: NCI-H460; test: Synergistic antiproliferative activity against human NCI-H460 cells assessed as combination index at ED25 to ED90 measured after 72 hrs in presence of gemcitabine by celltiter-glo assay; format: functional
[18] = system: NCI-H460; test: Synergistic antiproliferative activity against human NCI-H460 cells assessed as combination index at ED25 to ED90 measured after 72 hrs in presence of carboplatin by celltiter-glo assay; format: functional
[19] = system: NCI-N87; test: Synergistic antiproliferative activity against human NCI-N87 cells assessed as combination index at ED50 measured after 96 hrs in presence of lapatinib by celltiter-glo assay; format: functional
[20] = system: NCI-N87; test: Synergistic antiproliferative activity against human NCI-N87 cells assessed as combination index at ED75 treated 24 hrs prior to lapatinib and measured after 72 hrs by celltiter-glo assay; format: functional; conditions: time 96 hrs
[21] = system: A-431; test: Synergistic antiproliferative activity against human A-431 cells assessed as combination index at ED50 measured after 72 hrs in presence of erlotinib by celltiter-glo assay; format: functional; outline: as §1

Chain of RAC-alpha serine/threonine-protein kinase (Homo sapiens) (P31749 whole entry): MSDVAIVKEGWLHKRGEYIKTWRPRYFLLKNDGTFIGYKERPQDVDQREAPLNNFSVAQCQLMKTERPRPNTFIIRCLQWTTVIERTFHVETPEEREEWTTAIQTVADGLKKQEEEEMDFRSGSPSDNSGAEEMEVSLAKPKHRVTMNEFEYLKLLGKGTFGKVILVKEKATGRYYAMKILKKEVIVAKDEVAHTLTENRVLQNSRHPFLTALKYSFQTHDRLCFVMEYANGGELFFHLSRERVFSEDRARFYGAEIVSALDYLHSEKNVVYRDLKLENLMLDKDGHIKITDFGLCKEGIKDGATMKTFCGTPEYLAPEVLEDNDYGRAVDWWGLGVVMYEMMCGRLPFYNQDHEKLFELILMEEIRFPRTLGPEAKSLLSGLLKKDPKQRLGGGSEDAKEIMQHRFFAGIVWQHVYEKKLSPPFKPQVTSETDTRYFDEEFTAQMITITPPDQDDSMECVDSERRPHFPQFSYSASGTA

Which results are given for `Cl.NC1(c2ccc(-c3nc4ccn5c(=O)[nH]nc5c4cc3-c3ccccc3)cc2)CCC1`?
CI90 [1]: 0.68; CI50 [2]: 0.18; CI90 [3]: 0.53; Activity [4]: Non-Toxic; CI75 [5]: 0.43; CI90 [6]: 0.7; Activity [7]: Active; CI90 [8]: 0.27; Activity [9]: Active; IC50 [10]: 2900 nM; Activity [11]: Active; inhibition [12]: Active; CI75 [13]: 0.8; CI75 [14]: 0.18; CI75 [15]: 0.18; CI50 [16]: 0.18; CI [17]: 0.33; CI [18]: 0.3; CI50 [19]: 0.18; CI75 [20]: 0.18; CI50 [21]: 0.42
